Measured values as given in ChEMBL document CHEMBL2434865, “The influence of positional isomerism on G-quadruplex binding and anti-proliferative activity of tetra-substituted naphthalene diimide compounds” (Bioorg Med Chem, 2013).
pIC50: −log10 of the molar value.

Tests used:
Homo sapiens [1] = species on record: Homo sapiens; assay: Binding affinity to human T-loop 5'-FAM-TATAGCTATATTTTTTTATAGCTATATAMRA-3' at 2 uM after 3 hrs by HT-FRET assay
Procedure, shortened: (§1)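 Oligonucleotides were diluted from 50 µM stock to 400 nM in 60 mM potassium cacodylate pH 7.4, annealed at 95 °C for 10 min, then cooled to RT over 3 h. Ligand came from a 10 mM aqueous stock, was diluted to twice the final level in buffer and mixed 1:1 with DNA, in triplicate. FAM excitation was 450–495 nm and emission 515–545 nm, read every 0.5 °C from 30–100 °C with a 30 s hold. Tm is the first-derivative maximum of the smoothed, normalized curve; ΔTm is relative to DNA without ligand.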

[2] = Cytotoxicity against human RCC4 cells after 96 hrs by SRB assay; assay type: functional, cell-based; conditions: RCC4, 96 h
MIA PaCa-2 = assay: Cytotoxicity against human MIAPaCa2 cells after 96 hrs by SRB assay; assay type: functional, cell-based; conditions: MIA PaCa-2, 96 h
Procedure, shortened: (§2)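 For A549, MCF7, MIA PaCa2 (DMEM with 2 mM glutamine and 10% FCS) and PANC1 (same DMEM), 1000–4000 cells per well were seeded and left 24 h. Compound was added over a concentration range for 96 h at 37 °C in 5% CO2. Cells were fixed with 10% TCA (30 min, 4 °C) and stained with 0.4% SRB in 1% acetic acid for 15 min. Dye was dissolved in 10 mM Tris and read at A540. IC50 was interpolated as the level giving 50% absorbance loss versus untreated cells.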

Homo sapiens [3] = species on record: Homo sapiens; assay: Binding affinity to human HSP90A 5'-FAM-GGGCCAAAGGGAAGGGGTGGG-TAMRA-3' at 2 uM after 3 hrs by HT-FRET assay; procedure, shortened: as §1
Homo sapiens [4] = species on record: Homo sapiens; assay: Binding affinity to human telomeric quadruplex 5'-FAM-GGGTTAGGGTTAGGGTTAGGG-TAMRA-3' at 1 uM after 3 hrs by HT-FRET assay; procedure, shortened: as §1
Homo sapiens [5] = species on record: Homo sapiens; assay: Binding affinity to human telomeric quadruplex 5'-FAM-GGGTTAGGGTTAGGGTTAGGG-TAMRA-3' at 2 uM after 3 hrs by HT-FRET assay; procedure, shortened: as §1
Homo sapiens [6] = species on record: Homo sapiens; assay: Binding affinity to human HSP90B 5'-FAM-GGGCGGGCCAAAGGGAAGGGG-TAMRA-3' at 2 uM after 3 hrs by HT-FRET assay; procedure, shortened: as §1
WI-38 = assay: Cytotoxicity against human WI38 cells after 96 hrs by SRB assay; assay type: cell-based; conditions: WI-38, 96 h
Procedure, shortened: (§3)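 Monolayer cultures were kept at 37 °C in humidified 5% CO2. Media were RPMI 1640 with 2 mM glutamine, 10% FCS and 1 mM pyruvate for 786-O, and MEM with 2 mM glutamine, 1% amino acids and 10% FCS for WI-38. Cells were exposed to compound over a concentration range for 96 h. Cells were fixed with TCA, stained with SRB, dissolved in 10 mM Tris and read at 540 nm. Values were normalized to untreated controls, and IC50 was interpolated as 50% absorbance reduction.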

Homo sapiens [7] = species on record: Homo sapiens; assay: Binding affinity to human T-loop 5'-FAM-TATAGCTATATTTTTTTATAGCTATATAMRA-3' at 1 uM after 3 hrs by HT-FRET assay; procedure, shortened: as §1
A549 = assay: Cytotoxicity against human A549 cells after 96 hrs by SRB assay; assay type: functional, cell-based; conditions: A549, 96 h; procedure, shortened: as §2
[8] = Cytotoxicity against human 786-O cells after 96 hrs by SRB assay; assay type: functional, cell-based; conditions: 786-0, 96 h; procedure, shortened: as §3
MCF7 = assay: Cytotoxicity against human MCF7 cells after 96 hrs by SRB assay; assay type: functional, cell-based; conditions: MCF7, 96 h; procedure, shortened: as §2
PANC-1 [9] = assay: Cytotoxicity against human PANC1 cells after 96 hrs by SRB assay; assay type: functional, cell-based; conditions: PANC-1, 96 h; procedure, shortened: as §2
Homo sapiens [10] = species on record: Homo sapiens; assay: Binding affinity to human HSP90A 5'-FAM-GGGCCAAAGGGAAGGGGTGGG-TAMRA-3' at 1 uM after 3 hrs by HT-FRET assay; procedure, shortened: as §1
Homo sapiens [11] = species on record: Homo sapiens; assay: Binding affinity to human HSP90B 5'-FAM-GGGCGGGCCAAAGGGAAGGGG-TAMRA-3' at 1 uM after 3 hrs by HT-FRET assay; procedure, shortened: as §1
PANC-1 [12] = assay: Ratio of IC50 for human MIAPaCa2 cells to IC50 for human PANC1 cells; assay type: functional

Q: What does the source list for CN1CCN(CCCN2C(=O)c3cc(NCC4CCOCC4)c4c5c(cc(NCC6CCOCC6)c(c35)C2=O)C(=O)N(CCCN2CCN(C)CC2)C4=O)CC1?
A: ΔTm (Homo sapiens [1]): 0 °C; pIC50 [2]: 5.66; pIC50 (MIA PaCa-2): 6.86; ΔTm (Homo sapiens [3]): 27 °C; ΔTm (Homo sapiens [4]): < 2 °C; ΔTm (Homo sapiens [5]): 22 °C; ΔTm (Homo sapiens [6]): 23 °C; pIC50 (WI-38): 5.55; ΔTm (Homo sapiens [7]): 0 °C; pIC50 (A549): 6.34; pIC50 [8]: 6.54; pIC50 (MCF7): 6.29; pIC50 (PANC-1 [9]): 5.96; ΔTm (Homo sapiens [10]): 2 °C; ΔTm (Homo sapiens [11]): 3 °C

Q: What does the source list for CN1CCN(CCN2C(=O)c3cc(NCCCN4CCOCC4)c4c5c(cc(NCCCN6CCOCC6)c(c35)C2=O)C(=O)N(CCN2CCN(C)CC2)C4=O)CC1?
A: ΔTm (Homo sapiens [1]): 8 °C; pIC50 [2]: 6.52; pIC50 (MIA PaCa-2): 8.30; ΔTm (Homo sapiens [3]): 36 °C; ΔTm (Homo sapiens [4]): 26 °C; ΔTm (Homo sapiens [5]): 31 °C; ΔTm (Homo sapiens [6]): 32 °C; pIC50 (WI-38): 6.74; ΔTm (Homo sapiens [7]): 2 °C; pIC50 (A549): 7.70; pIC50 [8]: 6.80; pIC50 (MCF7): 7.68; pIC50 (PANC-1 [9]): 8.30; ΔTm (Homo sapiens [10]): 33 °C; ΔTm (Homo sapiens [11]): 28 °C

Q: For CN1CCN(CCCN2C(=O)c3cc(NC[C@@H]4CCCO4)c4c5c(cc(NC[C@H]6CCCO6)c(c35)C2=O)C(=O)N(CCCN2CCN(C)CC2)C4=O)CC1, which ΔTm (Homo sapiens [1]) is on record?
A: 0 °C

Q: What about the pIC50 [2] of the same compound?
A: 5.52

Q: And the pIC50 (MIA PaCa-2)?
A: 7.02

Q: And the ΔTm (Homo sapiens [3])?
A: 23 °C

Q: And the ΔTm (Homo sapiens [4])?
A: < 2 °C

Q: And the ΔTm (Homo sapiens [5])?
A: 15 °C

Q: What about the ΔTm (Homo sapiens [6]) of the same compound?
A: 17 °C

Q: What about the pIC50 (WI-38) of the same compound?
A: 5.64

Q: And the ΔTm (Homo sapiens [7])?
A: 0 °C

Q: And the pIC50 (A549)?
A: 6.80

Q: What about the pIC50 [8] of the same compound?
A: 6.41

Q: And the pIC50 (MCF7)?
A: 6.25

Q: And the pIC50 (PANC-1 [9])?
A: 5.82

Q: What about the ΔTm (Homo sapiens [10]) of the same compound?
A: 21 °C

Q: And the ΔTm (Homo sapiens [11])?
A: 13 °C

Q: What does the source list for CN1CCN(CCCN2C(=O)c3cc(NCCCN4CCOCC4)c4c5c(cc(NCCCN6CCOCC6)c(c35)C2=O)C(=O)N(CCCN2CCN(C)CC2)C4=O)CC1?
A: ΔTm (Homo sapiens [1]): 9 °C; pIC50 [2]: 6.21; pIC50 (MIA PaCa-2): 7.30; ΔTm (Homo sapiens [3]): 36 °C; ΔTm (Homo sapiens [4]): 29 °C; ΔTm (Homo sapiens [5]): 34 °C; ΔTm (Homo sapiens [6]): 34 °C; pIC50 (WI-38): 6.52; ΔTm (Homo sapiens [7]): 5 °C; pIC50 (A549): 8.15; pIC50 [8]: 6.36; pIC50 (MCF7): 7.85; pIC50 (PANC-1 [9]): 8.70; ΔTm (Homo sapiens [10]): 34 °C; ΔTm (Homo sapiens [11]): 30 °C

Q: With CN1CCN(CCCNc2cc3c4c(c(NCCCN5CCN(C)CC5)cc5c4c2C(=O)N(CCCN2CCOCC2)C5=O)C(=O)N(CCCN2CCOCC2)C3=O)CC1 as the compound, how does the pIC50 (PANC-1 [9]) read?
A: 8.52

Q: And the “Ratio IC50” value (PANC-1 [12])?
A: 5

Q: Which ΔTm (Homo sapiens [1]) does the source give for COCCCNc1cc2c3c(c(NCCCOC)cc4c3c1C(=O)N(CCCN1CCN(C)CC1)C4=O)C(=O)N(CCCN1CCN(C)CC1)C2=O here?
A: 0 °C

Q: And the pIC50 [2]?
A: 5.12

Q: And the pIC50 (MIA PaCa-2)?
A: 5.15

Q: What about the ΔTm (Homo sapiens [3]) of the same compound?
A: 24 °C

Q: What about the ΔTm (Homo sapiens [4]) of the same compound?
A: < 2 °C

Q: And the ΔTm (Homo sapiens [5])?
A: 16 °C

Q: And the ΔTm (Homo sapiens [6])?
A: 26 °C

Q: And the pIC50 (WI-38)?
A: < 4.60

Q: And the ΔTm (Homo sapiens [7])?
A: 0 °C

Q: What about the pIC50 (A549) of the same compound?
A: 5.24

Q: What about the pIC50 [8] of the same compound?
A: 4.79

Q: What about the pIC50 (MCF7) of the same compound?
A: 4.76

Q: And the pIC50 (PANC-1 [9])?
A: 5.60

Q: And the ΔTm (Homo sapiens [10])?
A: 22 °C

Q: What about the ΔTm (Homo sapiens [11]) of the same compound?
A: 22 °C
